test: Toxicity liver stage against HepG2, at 10uM; assay type: cell-based; set-up: test concentration 10 uM, cell line HepG2-A16-CD81EGFP; settings: human, HepG2-A16-CD81EGFP cells; read-out: INHIBITION
Method in brief: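 Uninfected HepG2-A16-CD81EGFP cells, 3 × 10^3 per well, 1536-well, plated on prespotted compound at 10 μM final, parasite-free screening media added to match infected plates; puromycin 10 μM positive, DMSO 0.5% negative; run in parallel with 48 h PbLuc assay at 37 °C, 5% CO2; viability by CellTiter-Glo luminescence, normalized to controls.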

Row | SMILES | cytotoxicity at 10 µM [%]
1 | Cc1nn(C)c(C)c1C(C)NC(=O)c1cc(CN2CCC(O)CC2)on1 (stereo not given) | 0.894
2 | Cc1cccc2c1nc(CCO)n2-c1ccc(C(=O)N2CCCC2)o1 | 7.39
3 | CN1CCCN(C[C@@H]2CN(c3nc(C(N)=O)cs3)C[C@@H]2CO)CC1 | 2.67
4 | Cc1n[nH]c(C)c1CC(=O)N1CCN(C)C2(CCNC(=O)CC2)C1 (stereo not given) | 2.65
5 | CCn1cnnc1Cc1nc2c([nH]1)CC(c1ccc(Cl)cc1)CNC2=O (stereo not given) | -48.9
6 | Cc1nn(C)c2nc(NCCN3CCCC(C(N)=O)C3)sc12 (stereo not given) | 0.739
7 | CN(C)CC1(O)CCN(Cc2cnc3c(-c4ccccc4)cnn3c2)C1 (stereo not given) | -6.16
8 | Cc1cc(C)n2ncc(CN3CCC(Cn4cc(CO)nn4)CC3)c2n1 | 7.85
9 | CN(C)CCCn1ccnc1C1CCN(c2cccc(C(=O)O)n2)CC1 | 6.87
10 | CCCc1cc(C(=O)N[C@H](C)[C@@H](O)c2ccc(O)cc2)n(C)n1 | 1.48
11 | Cc1nsc(NC(=O)N2CCN(Cc3ccccc3F)C(=O)C2)n1 | -4.25
12 | CN(CCc1ccccn1)C(=O)C1Cc2ccccc2CN1C (stereo not given) | 1.47
13 | Cc1ccsc1-c1nccn1CCS(=O)(=O)N1CCCC1 | -3.67
14 | CCC[C@@H]1CN(C(=O)c2cc3ccccc3s2)C[C@H]1NS(C)(=O)=O | -9.53
15 | Cc1ccc(-c2c(-c3ccccc3)ncn2CCCN2CCOCC2)o1 | 6.23
16 | CNc1ncccc1C(=O)N1CCCC2(CCN(C)CC2)CC1 | -9.17
17 | C[C@@H]1CN(Cc2ccncc2)C[C@]1(C)O | 1.6
18 | COC(=O)N1CCN(c2ncnc3nc(C)cc(C)c23)CC1 | -15.2
19 | Cc1noc(C)c1CN(C)c1nc(C2CCCC2)nc2c1cnn2C | 22.2
20 | O=C(NCc1cccnc1-n1cncn1)C1CC2(CCNCC2)CN1 (stereo not given) | 2.08
21 | COCCc1noc(CNC2CCCC(C)(C)C2)n1 (stereo not given) | -0.475
22 | N#Cc1cccc(S(=O)(=O)N2CCCCC2CCN2CCCC2=O)c1 (stereo not given) | -16.9
23 | CCN(CC)c1ccc(-c2nc(-c3cccc(OC)c3OC)no2)cn1 | 20
24 | CCCc1nc(C)cc(N2CCC3(CCC(=O)N(CCOC)C3)CC2)n1 | 9.51
25 | Cc1cc2c(=O)n3c(nc2s1)CCN(C(=O)c1ccncc1)CC3 | 1.08
26 | O=C(Nc1ccc(CCN2CCC(O)CC2)cc1)C1CCCOC1 (stereo not given) | -4.81
27 | CCc1csc(C2CCCN(C(=O)C3=NN(CC)C(=O)CC3)C2)n1 (stereo not given) | -6.26
28 | Cc1noc(C)c1C(=O)NCC(O)c1ccc(F)cc1F (stereo not given) | -3.56

Row | SMILES | cytotoxicity at 10 µM [%]
29 | COc1ccc(C(O)CNC(=O)NCc2csc(C)n2)cc1 (stereo not given) | -6.12
30 | NC(=O)COc1cccc(C(=O)N2CCCC(n3cccn3)C2)c1 (stereo not given) | -4.86
31 | Cc1nc(C)c(CC(=O)Nc2nnc(C)s2)c(=O)[nH]1 | -2.17
32 | Cn1cc(Cl)cc1C(=O)N1CCCN(Cc2cccs2)CC1 | -5.82
33 | CN(Cc1nc(-c2ccco2)no1)C1CCCN(c2cccnn2)C1 (stereo not given) | -7.72
34 | Fc1cccc(-c2nc(CN3CCCCC3Cn3cncn3)co2)c1 (stereo not given) | -12.8
35 | CCS(=O)(=O)c1ccccc1C(=O)NCc1ccnc(N(C)C)c1 | -3.92
36 | CCc1nc(CN(C)C2CCN(CCNS(=O)(=O)CC)C2)no1 (stereo not given) | -2.14
37 | c1ccc(-c2nc(CN3CCCC(Cn4cncn4)C3)co2)cc1 (stereo not given) | 3.18
38 | Cc1nc(C)n(C2CCCN(C(=O)c3cc4ccccc4n3C)C2)n1 (stereo not given) | -4.5
39 | CN(C)C(=O)CO[C@@H]1CC[C@H]2[C@H]1OCCN2c1ncccn1 | -6.96
40 | Cc1nc(CN2C(=O)C[C@H]3[C@H]2CCN3C2CCOCC2)cs1 | -7.87
41 | c1nc2c(c(-c3ccsc3)n1)CCN(Cc1ccoc1)CC2 | -11.4
42 | O=C(O)c1cc(NS(=O)(=O)c2ccc(Cl)s2)ccc1N1CCOCC1 | -4.05
43 | CC1=N[C@@]2(CC[C@@H]3CN(Cc4ccccc4F)C[C@@H]32)C(=O)N1CC1CC1 | 1.47
44 | CC(C)N1[C@H](Cn2cncn2)C[C@@H]2CN(c3ncccn3)CC[C@@H]21 | 3.17
45 | CC(C)n1nc(CN(C)C)c2c1CN(CC1CC1)CC2 | -3.15
46 | O=C(NC1CCC1)[C@H]1CCS(=O)(=O)[C@@H]2CN(CCc3ccccc3)C[C@H]12 | -3.06
47 | CC(=O)N1CCOCC2(CCN(Cc3ccc(C)s3)CC2)C1 | -5.39
48 | N#Cc1cccc(N2CC3(CCN(C(=O)c4cccnc4)C3)CC2=O)c1 (stereo not given) | 0.925
49 | Cc1noc(C)c1CN1CCO[C@H]2CN(CC3CC3)C[C@H]21 | -4.25
50 | Cc1nc(N2CCCC2)nc2c1CCN(C(=O)CN(C)C)CC2 | -5.73
51 | CC(C)N(C)Cc1nnc2n1CCN(CC1CC1)CC2 | 0.319
52 | CN(C)C(=O)N[C@@H]1CN(C2CCOCC2)[C@@H]2CCCO[C@@H]21 | -4.08
53 | COCCN1C[C@@H](C)[C@@]2(COCCN(C(=O)c3cccs3)C2)C1 | 9.7
54 | O=C(N[C@@H]1CN(c2ncccn2)C[C@@H]2CCCO[C@@H]21)c1cnccn1 | 0.199
55 | CN(C)c1nc2cn(C3CC(C)(C)NC(C)(C)C3)c(=O)c-2c[nH]1 | 6.39

Source: ChEMBL document CHEMBL4513216, “Probing the Open Global Health Chemical Diversity Library for Multistage-Active Starting Points for Next-Generation Antimalarials” (ACS Infect Dis, 2020)
